Active and inactive are the calls of the source. The calls are words filed in the database; no cut-off is given here.
What was measured:
Mus musculus = assay: Antiinflammatory activity in carrageenan-induced BALB/c mouse peritonitis model assessed as reduction in number of neutrophils in peritoneal fluid at 80 mg/kg, ip pretreated for 1 hr followed by carrageenan challenge measured after 4 hrs by hematoxylin and eosin staining-based assay relative to control; format: functional
Summary of the method: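 Male BALB/c mice were dosed orally with compound (20 or 80 mg/kg) or vehicle; indomethacin 80 mg/kg was given ip. One hour later, carrageenan (250 µL of 1.0 mg/mL) was injected ip. Peritoneal lavage with 2 mL saline at 4 h. Total leukocytes counted in Neubauer chamber with Trypan blue; neutrophils by blinded 200-cell differential on H&E-stained cytospins.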

Splenocyte [1] = assay: Immunomodulatory activity in BALB/c mouse splenocytes assessed as inhibition of concanavalin A-induced lymphocyte proliferation by measuring [3H]-thymidine uptake after 48 to 72 hrs by scintillation counting analysis; format: functional, cell-based
Summary of the method: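 BALB/c splenocytes at 1×10^6 cells/well, in triplicate, stimulated with Con A (2 μg/mL) or anti-CD3/CD28 beads (1:1 bead:cell) with compound at 12–0.04 μM. After 48 h, 1 μCi 3H-thymidine added for a further 18 h; scintillation counting. Proliferation as % uptake versus untreated; dexamethasone control. IC50 from three independent experiments.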

J774 = assay: Antiinflammatory activity in BALB/c mouse J774 cells assessed as inhibition of LPS/IFNgamma-induced nitric oxide production at 20 uM after 24 hrs by Griess method relative to control; format: functional; details: J774, 24 h
Summary of the method: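 J774 macrophages, 2×10^5 cells/well in DMEM + 10% FBS, allowed to settle 2 h at 37°C, 5% CO2; stimulated with LPS (E. coli 0111:B4, 500 ng/mL) plus IFNγ (5 ng/mL) with compound present (primary screen at 20 μM). Nitrite measured by Griess in supernatants at 24 h; % inhibition against stimulated untreated control.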

[2] = Cytotoxicity against BALB/c mouse J774 cells assessed as reduction in cell viability after 72 hrs by alamarBlue assay; format: cell-based
Summary of the method: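 J774 murine macrophages, 1×10^4 cells/well in DMEM + 10% FBS, pre-incubated 24 h at 37°C, 5% CO2; compounds 100–0.41 μM in triplicate for 72 h. AlamarBlue added for 4 h, absorbance at 570 and 600 nm; gentian violet positive control. CC50 from three independent experiments.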

Splenocyte [3] = assay: Antiinflammatory activity in BALB/c mouse splenocytes assessed as inhibition of concanavalin A-induced IFN-gamma level at 10 uM after 48 hrs by ELISA; format: functional, cell-based
Summary of the method: (§1)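 Splenocytes from BALB/c mice at 5×10^6 cells/well in DMEM, stimulated with Con A 5 µg/mL, with compound at 10, 5 and 2.5 µM. Cell-free supernatants collected at 48 h and stored at -80 °C. IL-2, IL-4, IL-10, IL-17 and IFNγ measured by sandwich ELISA. Dexamethasone control at 10 µM (1.0 µM for IL-2). Mean±S.E.M. from one of two experiments.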

Splenocyte [4] = assay: Antiinflammatory activity in BALB/c mouse splenocytes assessed as inhibition of concanavalin A-induced IL-4 level at 10 uM after 48 hrs by ELISA; format: functional, cell-based; summary of the method: as §1
Splenocyte [5] = assay: Antiinflammatory activity in BALB/c mouse splenocytes assessed as inhibition of concanavalin A-induced IL-17A level at 10 uM after 48 hrs by ELISA; format: functional, cell-based; summary of the method: as §1
Splenocyte [6] = assay: Antiinflammatory activity in BALB/c mouse splenocytes assessed as inhibition of concanavalin A-induced IL-10 level at 10 uM after 48 hrs by ELISA; format: functional, cell-based; summary of the method: as §1
Splenocyte [7] = assay: Antiinflammatory activity in BALB/c mouse splenocytes assessed as inhibition of concanavalin A-induced IL-2 level at 1 uM after 48 hrs by ELISA; format: functional, cell-based; summary of the method: as §1

SMILES	IC50 (Splenocyte [1]) [µM]	inhibition at 20 µM (J774) [%]	CC50 at 72 h [2] [µM]	also measured
COc1ccc2c(c1)c(CC(=O)O)c(C)n2C(=O)c1ccc(Cl)cc1 [INDOMETHACIN]				inhibition in vivo at 80 mg/kg (Mus musculus): 35.9%
CC(/C=N/Nc1ccc([N+](=O)[O-])cc1)=N\NC(=O)c1ccc2c(c1)OCO2	> 12	23.2	> 100	
CC(/C=N/Nc1ccc([N+](=O)[O-])cc1)=N\NC(=O)c1ccccc1I	2.98	56.8	40	
C[C@@H]1C[C@H]2[C@@H]3CCC4=CC(=O)C=C[C@]4(C)[C@@]3(F)[C@@H](O)C[C@]2(C)[C@@]1(O)C(=O)CO [DEXAMETHASONE]	0.001	69.8	91.1	inhibition (Splenocyte [3]): Active; inhibition (Splenocyte [4]): Active; inhibition (Splenocyte [5]): Active; inhibition (Splenocyte [6]): Active; inhibition (Splenocyte [7]): Active
CC(/C=N/N(C)c1ccc([N+](=O)[O-])cc1)=N\NC(=O)c1ccc(N)cc1	> 12	3.6	51.7	
CC(/C=N/Nc1ccc([N+](=O)[O-])cc1)=N\NC(=O)c1ccccc1Nc1ccccc1		14.1	> 100	
CC(/C=N/Nc1ccc([N+](=O)[O-])cc1)=N\NC(=O)c1ccccc1N	4.9	39.3	29.8	
CC(/C=N/Nc1ccc([N+](=O)[O-])cc1)=N\NC(=O)c1ccccc1Cl	> 12	39.4	> 100	
CC(/C=N/Nc1ccc([N+](=O)[O-])cc1)=N\NC(=O)c1ccc(Cl)cc1	4.2	23	63.9	
COc1ccc(C(=O)N/N=C(C)/C=N/Nc2ccc([N+](=O)[O-])cc2)cc1	> 12	7.5	> 100	
CC(/C=N/Nc1ccc([N+](=O)[O-])cc1)=N\NC(=O)c1ccc([N+](=O)[O-])cc1	0.98	39.1	> 100	
CC(/C=N/Nc1ccc([N+](=O)[O-])cc1)=N\NC(=O)c1ccc(C(F)(F)F)cc1	> 12	18.7	78.7	
CC(/C=N/Nc1ccc([N+](=O)[O-])cc1)=N\NC(=O)c1ccc(N(C)C)cc1	> 12	25.6	> 100	
CC(/C=N/Nc1ccc([N+](=O)[O-])cc1)=N\NC(=O)c1cccc(C)c1	> 12	9.3	> 100	
CC(/C=N/Nc1ccc([N+](=O)[O-])cc1)=N\NC(=O)c1ccccc1Oc1ccccc1	> 12	5.5	> 100	
CC(/C=N/Nc1ccc([N+](=O)[O-])cc1)=N\NC(=O)c1ccccc1O	1.64	59.7	29.5	
CC(/C=N/N(C)c1ccc([N+](=O)[O-])cc1)=N\NC(=O)c1ccccc1O	3.12	41	31.5	
CC(/C=N/Nc1ccc([N+](=O)[O-])cc1)=N\NC(=O)c1ccccc1C	6	21.9	> 100	
CC(/C=N/Nc1ccc([N+](=O)[O-])cc1)=N\NC(=O)c1ccc(N)cc1	> 12	12.8	75	
CC(/C=N/Nc1ccc([N+](=O)[O-])cc1)=N\NC(=O)c1ccccc1	> 12	31.4	> 100	
COc1cc(C(=O)N/N=C(C)/C=N/Nc2ccc([N+](=O)[O-])cc2)ccc1O	5.1	6.6	> 100	
CC(/C=N/Nc1ccc([N+](=O)[O-])cc1)=N\NC(=O)c1ccccc1F	> 12	5.3	> 100	
CC(/C=N/N(C)c1ccc([N+](=O)[O-])cc1)=N\NC(=O)c1cc([N+](=O)[O-])cc([N+](=O)[O-])c1	1.11	51	39	
CN(C)c1ccc(C(=C2C=CC(=[N+](C)C)C=C2)c2ccc(N(C)C)cc2)cc1 [GENTIAN VIOLET]			4.1	
CC(/C=N/Nc1ccc([N+](=O)[O-])cc1)=N\NC(=O)c1ccc(C(C)(C)C)cc1	> 12	4.8	> 100	
CC(/C=N/Nc1ccc([N+](=O)[O-])cc1)=N\NC(=O)c1ccc(O)cc1	1.51	43.8	51	

Source: ChEMBL document CHEMBL4219127, “Structural design, synthesis and substituent effect of hydrazone-N-acylhydrazones reveal potent immunomodulatory agents” (Bioorg Med Chem, 2018)
